In brackets after ≈: the same amount, converted by molar mass.
Tests used:
Assay type in all cases: functional
Conditions in all cases: read-out: ED50 (the source's name)
HCT-15 = test: Cytotoxicity against human HCT15 cells
Procedure, shortened: (§1)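 Cultured human carcinoma lines were used: colon HCT-15, cervical UISO-SQC-1 and ovarian OVCAR-5. Cells were exposed to a series of concentrations of the purified glycosides, and the cell inhibitory concentration was determined. Maintenance and assay details follow an earlier procedure that is not given here.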

[1] = Cytotoxicity against human UISO-SQC1 cells; procedure, shortened: as §1
OVCAR-5 = test: Cytotoxicity against human OVCAR5 cells; procedure, shortened: as §1

CCCCCCCCCCCC(=O)O[C@H]1[C@H](O[C@@H]2[C@@H](O)[C@H]3OC(=O)CCCCCCCCCC(CCCCC)O[C@@H]4O[C@H](CO)[C@@H](O)[C@H](O)[C@H]4O[C@H]3O[C@H]2C)O[C@@H](C)[C@H](O[C@@H]2O[C@@H](C)[C@H](OC(=O)CCC)[C@@H](OC(=O)C(C)C(C)O)[C@H]2O[C@H]2O[C@H](CO)[C@@H](O)[C@H](O)[C@H]2O)[C@H]1O (some centres undefined) [ARBORESIN 4]
EC50 (HCT-15): > 5 µg/mL
EC50 [1]: > 5 µg/mL
EC50 (OVCAR-5): > 5 µg/mL

CCCCCCCCCCCC(=O)O[C@H]1[C@H](O[C@@H]2[C@@H](O)[C@H]3OC(=O)CCCCCCCCCC(CCCCC)O[C@@H]4O[C@H](C)[C@@H](O)[C@H](O)[C@H]4O[C@H]3O[C@H]2C)O[C@@H](C)[C@H](O[C@@H]2O[C@@H](C)[C@H](O)[C@@H](O)[C@H]2O[C@H]2O[C@H](CO)[C@@H](O)[C@H](O)[C@H]2O)[C@H]1O (some centres undefined) [MURUCIN 9]
EC50 (HCT-15): > 5 µg/mL
EC50 [1]: > 5 µg/mL
EC50 (OVCAR-5): 4 µg/mL (≈ 3.38 µM)

C/C=C(\C)C(=O)O[C@@H]1[C@@H](OC(=O)C(C)C(C)O)[C@@H](O[C@H]2O[C@H](CO)[C@@H](O)[C@H](O)[C@H]2O)[C@H](O[C@@H]2[C@@H](O)[C@@H](OC(=O)CCCCCCCCCCC)[C@H](O[C@@H]3[C@@H](O)[C@H]4OC(=O)CCCCCCCCCC(CCCCC)O[C@@H]5O[C@H](C)[C@@H](O)[C@H](O)[C@H]5O[C@H]4O[C@H]3C)O[C@H]2C)O[C@H]1C (some centres undefined) [MURUCIN 8]
EC50 (HCT-15): > 5 µg/mL
EC50 [1]: > 5 µg/mL
EC50 (OVCAR-5): > 5 µg/mL

C/C=C/C(=O)O[C@@H]1[C@@H](OC(=O)C(C)C(C)O)[C@@H](O[C@H]2O[C@H](CO)[C@@H](O)[C@H](O)[C@H]2O)[C@H](O[C@@H]2[C@@H](O)[C@@H](OC(=O)CCCCCCCCCCC)[C@H](O[C@@H]3[C@@H](O)[C@H]4OC(=O)CCCCCCCCCC(CCCCC)O[C@@H]5O[C@H](C)[C@@H](O)[C@H](O)[C@H]5O[C@H]4O[C@H]3C)O[C@H]2C)O[C@H]1C (some centres undefined) [MURUCIN 7]
EC50 (HCT-15): > 5 µg/mL
EC50 [1]: > 5 µg/mL
EC50 (OVCAR-5): 4.5 µg/mL (≈ 3.33 µM)

CCCCCCCCCCCC(=O)O[C@H]1[C@H](O[C@@H]2[C@@H](O)[C@H]3OC(=O)CCCCCCCCCC(CCCCC)O[C@@H]4O[C@H](CO)[C@@H](O)[C@H](O)[C@H]4O[C@H]3O[C@H]2C)O[C@@H](C)[C@H](O[C@@H]2O[C@@H](C)[C@H](OC(=O)CC)[C@@H](OC(=O)C(C)C(C)O)[C@H]2O[C@H]2O[C@H](CO)[C@@H](O)[C@H](O)[C@H]2O)[C@H]1O (some centres undefined) [ARBORESIN 3]
EC50 (HCT-15): > 5 µg/mL
EC50 [1]: > 5 µg/mL
EC50 (OVCAR-5): > 5 µg/mL

CCCCCCCCCCCC(=O)O[C@H]1[C@H](O[C@@H]2[C@@H](O)[C@H]3OC(=O)CCCCCCCCCC(CCCCC)O[C@@H]4O[C@H](CO)[C@@H](O)[C@H](O)[C@H]4O[C@H]3O[C@H]2C)O[C@@H](C)[C@H](O[C@@H]2O[C@@H](C)[C@H](OC(C)=O)[C@@H](OC(=O)C(C)C(C)O)[C@H]2O[C@H]2O[C@H](CO)[C@@H](O)[C@H](O)[C@H]2O)[C@H]1O (some centres undefined) [ARBORESIN 2]
EC50 (HCT-15): > 5 µg/mL
EC50 [1]: > 5 µg/mL
EC50 (OVCAR-5): 4.2 µg/mL (≈ 3.13 µM)

CCCCCCCCCCCC(=O)O[C@H]1[C@H](O[C@@H]2[C@@H](O)[C@H]3OC(=O)CCCCCCCCCC(CCCCC)O[C@@H]4O[C@H](CO)[C@@H](O)[C@H](O)[C@H]4O[C@H]3O[C@H]2C)O[C@@H](C)[C@H](O[C@@H]2O[C@@H](C)[C@H](OC(=O)C(C)CC)[C@@H](OC(=O)C(C)C(C)O)[C@H]2O[C@H]2O[C@H](CO)[C@@H](O)[C@H](O)[C@H]2O)[C@H]1O (some centres undefined) [ARBORESIN 5]
EC50 (HCT-15): > 5 µg/mL
EC50 [1]: > 5 µg/mL
EC50 (OVCAR-5): > 5 µg/mL

CCCCCCCCCCCC(=O)O[C@H]1[C@H](O[C@@H]2[C@@H](O)[C@H]3OC(=O)CCCCCCCCCC(CCCCC)O[C@@H]4O[C@H](CO)[C@@H](O)[C@H](O)[C@H]4O[C@H]3O[C@H]2C)O[C@@H](C)[C@H](O[C@@H]2O[C@@H](C)[C@H](O)[C@@H](OC(=O)C(C)C(C)O)[C@H]2O[C@H]2O[C@H](CO)[C@@H](O)[C@H](O)[C@H]2O)[C@H]1O (some centres undefined) [ARBORESIN 1]
EC50 (HCT-15): > 5 µg/mL
EC50 [1]: > 5 µg/mL
EC50 (OVCAR-5): 5 µg/mL (≈ 3.85 µM)
